ChEMBL document CHEMBL4266020, “Design, Synthesis, and Antifibrosis Activity in Liver of Nonsecosteroidal Vitamin D Receptor Agonists with Phenyl-pyrrolyl Pentane Skeleton” (J Med Chem, 2018)
The source made the active and inactive calls. No cut-off for these calls is given here.

Columns and labels:
[1] = target: T1, Vitamin D3 receptor (Homo sapiens) (UniProt P11473); experiment: Binding affinity to VDR ligand binding domain (unknown origin) at 100 nM by fluorescence polarization assay relative to 1,25(OH)2D3
T1 sequence (whole entry): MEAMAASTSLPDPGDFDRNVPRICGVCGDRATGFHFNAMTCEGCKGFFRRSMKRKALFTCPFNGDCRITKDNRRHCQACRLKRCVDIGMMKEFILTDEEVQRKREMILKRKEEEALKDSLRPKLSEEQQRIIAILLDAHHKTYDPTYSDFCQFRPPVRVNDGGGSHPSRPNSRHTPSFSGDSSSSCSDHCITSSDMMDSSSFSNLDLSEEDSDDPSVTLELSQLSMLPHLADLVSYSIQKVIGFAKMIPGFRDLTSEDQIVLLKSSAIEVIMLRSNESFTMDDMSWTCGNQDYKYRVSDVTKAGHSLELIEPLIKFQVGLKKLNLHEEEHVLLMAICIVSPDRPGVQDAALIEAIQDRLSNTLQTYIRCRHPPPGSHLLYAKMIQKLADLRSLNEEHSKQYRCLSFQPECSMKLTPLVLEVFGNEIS

[2] = target: T1, Vitamin D3 receptor (Homo sapiens); experiment: Agonist activity at VDR in human LX2 cells assessed as inhibition of TGFbeta1-induced collagen-1 synthesis at 100 nM after 24 hrs by ELISA relative to 1,25(OH)2D3
Mus musculus [3] = experiment: Antifibrotic activity in C57BL/6J mouse model of CCl4-induced liver fibrosis assessed as decrease in alpha-SMA expression in liver at 20 ug/kg, po administered 5 times a week via gavage measured at 72 hrs post final CCl4 injection by IHC-staining based assay; format: functional, organism-based
Mus musculus [4] = experiment: Antifibrotic activity in C57BL/6J mouse model of CCl4-induced liver fibrosis assessed as decrease in alpha-SMA expression in liver at 20 ug/kg, po administered 5 times a week via gavage measured at 72 hrs post final CCl4 injection by Q-PCR analysis; format: functional, organism-based
[5] = Oral bioavailability in Sprague-Dawley rat at 20 mg/kg by HPLC analysis; format: ADME, organism-based; conditions: in vivo
Mus musculus [6] = experiment: Antifibrotic activity in C57BL/6J mouse model of CCl4-induced liver fibrosis assessed as reduction in COL1A1 mRNA expression in liver at 20 ug/kg, po administered 5 times a week via gavage measured at 72 hrs post final CCl4 injection by Q-PCR analysis; format: functional, organism-based
[7] = Half life in Sprague-Dawley rat at 20 mg/kg, po by HPLC analysis; format: ADME, organism-based; conditions: in vivo
Mus musculus [8] = experiment: Effect on Trpv6 mRNA expression in CCL4-induced C57BL/6J mouse liver damage model at 20 ug/kg, po via gavage measured on day 3 and 7 by Q-PCR analysis; format: ADME, organism-based; conditions: in vivo, 0.02 mg/kg
Homo sapiens [9] = organism: Homo sapiens; experiment: Inhibition of TGFbeta1-mediated collagen-1 activation in human LX2 cells at 100 nM after 24 hrs in presence of VDR siRNA by Western blot analysis; format: functional, cell-based
Outline: (§1)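 LX-2 cells transfected with VDR-directed or scrambled siRNA (50 nM, Lipofectamine 2000), cultured 24 h, then treated 24 h with 100 nM compound, TGFβ1 (1 ng/mL), or both. VDR, α-SMA and collagen I measured by western blot (10% SDS-PAGE, PVDF).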

Mus musculus [10] = experiment: Antifibrotic activity in C57BL6/J mouse model of CCl4-induced liver fibrosis assessed as reduction in collagen accumulation in liver at 20 ug/kg, po administered 5 times a week via gavage measured at 72 hrs post final CCl4 injection by Masson's trichrome-staining based assay; format: functional, organism-based; conditions: C57BL/6J
Outline: (§2)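 Same CCl4 mouse model (n=5; 0.5 mL/kg IP in corn oil, 3×/week for 4 weeks; 20 µg/kg oral gavage 5×/week from day 20; sacrifice 72 h after last CCl4). Livers fixed in 4% paraformaldehyde for 24 h, paraffin-embedded, and cut into 5 µm sections. Sections stained with H&E (×100) or Masson's trichrome (×200). Hydroxyproline measured by kit.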

Mus musculus [11] = experiment: Antifibrotic activity in C57BL/6J mouse model of CCl4-induced liver fibrosis assessed as increase in CYP24A1 expression in liver at 20 ug/kg, po administered 5 times a week via gavage measured at 72 hrs post final CCl4 injection by Q-PCR analysis; format: functional, organism-based
[12] = target: T1, Vitamin D3 receptor (Homo sapiens); experiment: Transactivation of VDR in human LX2 cells assessed as inhibition of TGFbeta1-induced collagen 1 protein levels at 100 nM after 24 hrs by Western blot analysis; format: cell-based
Outline: (§3)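 LX-2 cells cultured 24 h with 100 nM compound in TGFβ1-treated cells. Proteins separated on 10% SDS-PAGE, transferred to PVDF, and α-SMA or collagen I bands detected by infrared scanning.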

Mus musculus [13] = experiment: Induction of serum calcium levels in CCL4-induced C57BL/6J mouse liver damage model at 20 ug/kg, po administered 5 times a week via gavage measured at 72 hrs post final CCl4 injection; format: organism-based; conditions: in vivo, 0.02 mg/kg
Outline: (§4)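 Same CCl4 mouse model (n=5; 0.5 mL/kg IP, 3×/week for 4 weeks; 20 µg/kg gavage 5×/week from day 20; sacrifice 72 h after last CCl4). Serum obtained by centrifugation at 3000 rpm for 15 min at 4°C. ALT, AST, TBA and calcium measured with commercial kits. Mean ± SD.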

[14] = target: T1, Vitamin D3 receptor (Homo sapiens); experiment: Transactivation of VDR (unknown origin) expressed in HEK293 cells co-transfected with human RXRalpha after 24 hrs by dual luciferase reporter gene assay; format: cell-based
Outline: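 HEK293 cells at 85-90% confluence transfected per well with 140 ng TK-SPP×3-Luc reporter, 20 ng pCMX-Renilla, 30 ng pENTER-CMV-hRXRα and 100 ng pCMX-VDR. Compounds added 8 h after transfection. Dual-luciferase assay run 24 h later, firefly normalized to Renilla, three experiments.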

[15] = target: T1, Vitamin D3 receptor (Homo sapiens); experiment: Transactivation of VDR in human LX2 cells assessed as inhibition of TGFbeta1-induced ACTA2 mRNA expression at 100 nM after 24 hrs by Q-PCR analysis; format: cell-based
Outline: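 LX-2 cells cultured with 100 nM compound for 24 h. ACTA2 mRNA measured by SYBR Green Q-PCR, normalized to U36B4 (human internal control).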

Homo sapiens [16] = organism: Homo sapiens; experiment: Inhibition of TGFbeta1-mediated alphaSMA expression in human LX2 cells at 100 nM after 24 hrs in presence of VDR siRNA by Western blot analysis; format: functional, cell-based
Outline: as §1

[17] = target: T1, Vitamin D3 receptor (Homo sapiens); experiment: Transactivation of VDR in human LX2 cells assessed as inhibition of TGFbeta1-induced alpha-SMA protein levels at 100 nM after 24 hrs by Western blot analysis; format: cell-based
Outline: as §3

Mus musculus [18] = experiment: Hepatoprotective activity against CCL4-induced liver damage in C57BL/6J mouse assessed as reduction in serum AST levels at 20 ug/kg, po administered 5 times a week via gavage measured at 72 hrs post final CCl4 injection; format: functional, organism-based
Outline: as §4

[19] = target: T1, Vitamin D3 receptor (Homo sapiens); experiment: Agonist activity at VDR in human LX2 cells assessed as upregulation of TGFbeta1-induced CYP24A1 mRNA expression after 24 hrs by Q-PCR method; format: cell-based
Mus musculus [20] = experiment: Hepatoprotective activity against CCL4-induced liver damage in C57BL/6J mouse assessed as reduction in serum ALT levels at 20 ug/kg, po administered 5 times a week via gavage measured at 72 hrs post final CCl4 injection; format: functional, organism-based
Outline: as §4

Mus musculus [21] = experiment: Antifibrotic activity in C57BL/6J mouse model of CCl4-induced liver fibrosis assessed as reduction in hydroxyproline levels in liver at 20 ug/kg, po administered 5 times a week via gavage measured at 72 hrs post final CCl4 injection; format: functional, organism-based
Outline: as §2

Mus musculus [22] = experiment: Hepatoprotective activity against CCL4-induced liver damage in C57BL/6J mouse assessed as reduction in serum TBA levels at 20 ug/kg, po administered 5 times a week via gavage measured at 72 hrs post final CCl4 injection; format: functional, organism-based
Outline: as §4

Mus musculus [23] = experiment: Antifibrotic activity in C57BL/6J mouse model of CCl4-induced liver fibrosis assessed as reduction in collagen accumulation in liver at 20 ug/kg, po administered 5 times a week via gavage measured at 72 hrs post final CCl4 injection by hematoxylin-eosin staining based assay; format: functional, organism-based
Outline: as §2

CCn1c(C(=O)NCC(F)(F)F)ccc1C(CC)(CC)c1ccc(OCC(O)CO)c(C)c1 (stereo unspecified)
Activity [1]: 37%
collagen-1 synthesis inhibition relative to 1,25(OH)2D3 (%) [2]: 135%

CCn1cc(C(CC)(CC)c2ccc(OCC(O)CO)c(C)c2)cc1C(=O)NCC(C)(C)C (stereo unspecified)
Activity [1]: 31%
collagen-1 synthesis inhibition relative to 1,25(OH)2D3 (%) [2]: 119%

CCCCCNC(=O)c1cc(C(CC)(CC)c2ccc(OCC(O)CO)c(C)c2)cn1CC (stereo unspecified)
Activity [1]: 16%
collagen-1 synthesis inhibition relative to 1,25(OH)2D3 (%) [2]: 51%

CCn1cc(C(CC)(CC)c2ccc(OCCCC(=O)O)c(C)c2)cc1C(=O)NCC(C)(C)O
Activity [1]: 32%
collagen-1 synthesis inhibition relative to 1,25(OH)2D3 (%) [2]: 112%

CCn1cc(C(CC)(CC)c2ccc(OC(=O)[C@H](C)N)c(C)c2)cc1C(=O)NCC(C)(C)O
Activity [1]: 20%
collagen-1 synthesis inhibition relative to 1,25(OH)2D3 (%) [2]: 73%

CCCCCNC(=O)c1ccc(C(CC)(CC)c2ccc(OCC(O)CO)c(C)c2)n1CC (stereo unspecified)
Activity [1]: 21%
collagen-1 synthesis inhibition relative to 1,25(OH)2D3 (%) [2]: 70%

CCn1cc(C(CC)(CC)c2ccc(OCC(O)CO)c(C)c2)cc1C(=O)NCC(C)(C)O (stereo unspecified)
Activity (Mus musculus [3]): Active
Activity (Mus musculus [4]): Active
bioavailability [5]: 29.3%
Activity [1]: 62%
Activity (Mus musculus [6]): Active
half-life [7]: 6.57 h
Activity (Mus musculus [8]): Non-Toxic
inhibition (Homo sapiens [9]): inactive
Activity (Mus musculus [10]): Active
Activity (Mus musculus [11]): Active
inhibition [12]: Active
Activity (Mus musculus [13]): Non-Toxic
Activity [14]: Dose-dependent effect
inhibition [15]: Active
inhibition (Homo sapiens [16]): inactive
inhibition [17]: Active
Activity (Mus musculus [18]): Active
Activity [19]: Active
Activity (Mus musculus [20]): Active
Activity (Mus musculus [21]): Active
Activity (Mus musculus [22]): Active
Activity (Mus musculus [23]): Active

CCn1cc(C(CC)(CC)c2ccc(OC(=O)CCC(=O)O)c(C)c2)cc1C(=O)NCC(C)(C)O
Activity [1]: 30%
collagen-1 synthesis inhibition relative to 1,25(OH)2D3 (%) [2]: 80%

CCn1cc(C(CC)(CC)c2ccc(OCC(O)CO)c(C)c2)cc1C(=O)NCC(F)(F)F (stereo unspecified)
Activity [1]: 39%
inhibition [12]: Active
Activity [14]: Dose-dependent effect
collagen-1 synthesis inhibition relative to 1,25(OH)2D3 (%) [2]: 133%
inhibition [17]: Active

CCn1cc(C(CC)(CC)c2ccc(OCCCCC(=O)O)c(C)c2)cc1C(=O)NCC(C)(C)O
Activity [1]: 30%
collagen-1 synthesis inhibition relative to 1,25(OH)2D3 (%) [2]: 90%

CCn1c(C(=O)NCC(C)(C)C)ccc1C(CC)(CC)c1ccc(OCC(O)CO)c(C)c1 (stereo unspecified)
Activity [1]: 45%
Activity [14]: Dose-dependent effect
inhibition [15]: inactive

C=C1/C(=C\C=C2/CCC[C@]3(C)[C@@H]([C@H](C)/C=C/[C@@H](O)C4CC4)CC[C@@H]23)C[C@@H](O)C[C@@H]1O
Activity [1]: 93%
collagen-1 synthesis inhibition relative to 1,25(OH)2D3 (%) [2]: 95%
Activity (Mus musculus [18]): Active
Activity (Mus musculus [20]): Active
Activity (Mus musculus [21]): Active
Activity (Mus musculus [22]): Active

CCn1c(C(=O)NCC2CC2)ccc1C(CC)(CC)c1ccc(OCC(O)CO)c(C)c1 (stereo unspecified)
Activity [1]: 27%
collagen-1 synthesis inhibition relative to 1,25(OH)2D3 (%) [2]: 71%

C=C1/C(=C\C=C2/CCC[C@]3(C)[C@@H]([C@H](C)CCCC(C)(C)O)CC[C@@H]23)C[C@@H](O)C[C@@H]1O [CALCITRIOL]
bioavailability [5]: 30.8%
half-life [7]: 7.55 h
Activity (Mus musculus [18]): Active
Activity (Mus musculus [20]): Active
Activity (Mus musculus [21]): Active
Activity (Mus musculus [22]): Active

CCn1cc(C(CC)(CC)c2ccc(OC(=O)CCN)c(C)c2)cc1C(=O)NCC(C)(C)O
Activity [1]: 22%
collagen-1 synthesis inhibition relative to 1,25(OH)2D3 (%) [2]: 66%

CCn1c(C(=O)NCC(C)(C)O)ccc1C(CC)(CC)c1ccc(OCC(O)CO)c(C)c1 (stereo unspecified)
Activity [1]: 43%
Activity [14]: Dose-dependent effect
inhibition [15]: inactive
collagen-1 synthesis inhibition relative to 1,25(OH)2D3 (%) [2]: 150%
